Data reported in ChEMBL document CHEMBL5579886, “Selective Degradation of MLK3 by a Novel CEP1347-VHL-02 PROTAC Compound Limits the Oncogenic Potential of TNBC” (J Med Chem, 2024).
The source made the active and inactive calls. The calls are words filed in the database; no cut-off is given here.

Legend:
[1] = biological target: T1, von Hippel-Lindau disease tumor suppressor/Mitogen-activated protein kinase kinase kinase 9 (Homo sapiens) (UniProt P80192+P40337); test: PROTAC activity at VHL/MLK1 in human MCF7 cells assessed as protein degradation at 1 uM incubated for 24 hrs by immunoblot analysis; format: cell-based
T1 sequence (P40337 whole entry, looked up): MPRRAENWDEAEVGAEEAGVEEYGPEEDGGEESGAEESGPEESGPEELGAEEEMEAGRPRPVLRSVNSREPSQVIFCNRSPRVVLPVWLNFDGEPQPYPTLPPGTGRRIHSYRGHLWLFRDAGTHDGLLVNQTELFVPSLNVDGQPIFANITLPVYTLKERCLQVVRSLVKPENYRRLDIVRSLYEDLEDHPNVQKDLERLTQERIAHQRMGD
T1 sequence (P80192 whole entry, looked up): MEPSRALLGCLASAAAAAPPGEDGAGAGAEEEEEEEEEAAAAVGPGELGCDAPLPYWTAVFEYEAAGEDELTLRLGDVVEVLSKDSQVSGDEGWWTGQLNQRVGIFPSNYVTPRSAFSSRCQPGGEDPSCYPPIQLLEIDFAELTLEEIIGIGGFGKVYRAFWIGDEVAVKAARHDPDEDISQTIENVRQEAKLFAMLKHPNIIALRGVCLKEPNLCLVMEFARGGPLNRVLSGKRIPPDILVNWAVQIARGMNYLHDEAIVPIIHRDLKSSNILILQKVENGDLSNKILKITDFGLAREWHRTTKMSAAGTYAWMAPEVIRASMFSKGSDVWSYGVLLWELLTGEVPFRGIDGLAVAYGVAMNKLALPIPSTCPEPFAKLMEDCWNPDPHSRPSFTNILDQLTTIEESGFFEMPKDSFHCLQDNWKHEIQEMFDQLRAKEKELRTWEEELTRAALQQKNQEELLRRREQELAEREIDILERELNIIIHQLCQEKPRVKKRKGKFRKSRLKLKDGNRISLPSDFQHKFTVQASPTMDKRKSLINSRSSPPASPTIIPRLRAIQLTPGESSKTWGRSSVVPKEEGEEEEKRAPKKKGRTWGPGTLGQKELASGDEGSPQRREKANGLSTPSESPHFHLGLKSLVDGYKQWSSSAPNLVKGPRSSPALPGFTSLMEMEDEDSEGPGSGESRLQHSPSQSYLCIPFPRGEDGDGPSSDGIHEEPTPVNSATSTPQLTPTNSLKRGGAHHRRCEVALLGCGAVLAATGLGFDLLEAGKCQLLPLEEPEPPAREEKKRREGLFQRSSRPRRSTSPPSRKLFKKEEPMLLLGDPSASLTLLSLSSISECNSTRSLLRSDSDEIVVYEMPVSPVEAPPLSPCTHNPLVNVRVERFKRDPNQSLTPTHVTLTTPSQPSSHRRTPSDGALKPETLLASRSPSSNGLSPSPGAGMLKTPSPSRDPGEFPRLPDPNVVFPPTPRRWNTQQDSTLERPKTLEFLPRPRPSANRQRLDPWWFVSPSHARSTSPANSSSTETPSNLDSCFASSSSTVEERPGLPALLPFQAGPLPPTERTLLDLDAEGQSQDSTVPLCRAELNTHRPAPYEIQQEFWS
Procedure, shortened: (§1)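 Endogenous MLK1, MLK2 or MLK4 levels in MCF-7 and MDA-MB-468 cells. Cells were grown in high-glucose DMEM with 10% FBS, seeded at 100 000 cells/well and treated the next day for 24 h, with DMSO as control. Lysis was in RIPA with protease inhibitor, followed by 10% SDS-PAGE, nitrocellulose transfer and ECL immunoblot with GAPDH or β-actin as loading control.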

[2] = biological target: T2, von Hippel-Lindau disease tumor suppressor/Mitogen-activated protein kinase kinase kinase 11 (Homo sapiens, UniProt Q16584+P40337); test: PROTAC activity at VHL/MLK3 in human MDA-MB-468 cells assessed as protein degradation measured after 24 hrs by Western blot analysis; format: cell-based
Procedure, shortened: (§2)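 Endogenous MLK3: cells seeded at 100 000/well, treated next day for 24 h with PROTAC at 0.1–5 μM, DMSO control; immunoblot with GAPDH or β-actin loading control. Remaining MLK3 percentage plotted against concentration to derive DC50 and Dmax.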

[3] = biological target: T3, von Hippel-Lindau disease tumor suppressor/Mitogen-activated protein kinase kinase kinase 21 (Homo sapiens) (UniProt P40337+Q5TCX8); test: PROTAC activity at IAP/MLK4 in human MDA-MB-468 cells assessed as protein degradation at 1 uM incubated for 24 hrs by immunoblot analysis; format: cell-based; procedure, shortened: as §1
T3 sequence (P40337 whole entry, looked up): as the sequence (P40337 whole entry, looked up) above
T3 sequence (Q5TCX8 whole entry, looked up): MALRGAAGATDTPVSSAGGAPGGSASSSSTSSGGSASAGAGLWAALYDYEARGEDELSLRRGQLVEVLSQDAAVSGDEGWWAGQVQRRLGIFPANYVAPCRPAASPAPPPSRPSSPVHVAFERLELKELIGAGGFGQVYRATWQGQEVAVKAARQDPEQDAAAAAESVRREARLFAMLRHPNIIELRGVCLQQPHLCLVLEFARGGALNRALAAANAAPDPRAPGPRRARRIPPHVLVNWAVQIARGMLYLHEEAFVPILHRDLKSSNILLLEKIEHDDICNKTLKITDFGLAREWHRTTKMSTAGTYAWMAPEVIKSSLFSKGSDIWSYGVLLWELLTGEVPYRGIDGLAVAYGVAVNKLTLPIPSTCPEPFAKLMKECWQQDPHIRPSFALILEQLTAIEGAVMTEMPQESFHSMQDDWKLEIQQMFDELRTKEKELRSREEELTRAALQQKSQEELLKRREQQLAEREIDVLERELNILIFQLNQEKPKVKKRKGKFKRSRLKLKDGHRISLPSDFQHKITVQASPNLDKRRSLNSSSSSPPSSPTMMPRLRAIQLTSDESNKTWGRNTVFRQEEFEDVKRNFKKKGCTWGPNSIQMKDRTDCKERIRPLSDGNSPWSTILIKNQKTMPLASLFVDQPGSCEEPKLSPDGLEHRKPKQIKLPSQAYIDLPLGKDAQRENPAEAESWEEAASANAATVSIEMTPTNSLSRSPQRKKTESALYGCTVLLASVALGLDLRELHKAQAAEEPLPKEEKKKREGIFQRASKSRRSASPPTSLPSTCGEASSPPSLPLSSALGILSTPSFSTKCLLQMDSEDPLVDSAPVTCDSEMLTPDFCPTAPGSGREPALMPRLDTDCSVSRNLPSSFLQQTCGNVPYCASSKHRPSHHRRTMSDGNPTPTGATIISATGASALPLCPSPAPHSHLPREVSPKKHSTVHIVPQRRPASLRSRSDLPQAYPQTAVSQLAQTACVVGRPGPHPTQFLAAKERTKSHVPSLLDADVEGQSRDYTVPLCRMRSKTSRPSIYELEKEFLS

[4] = biological target: T2, von Hippel-Lindau disease tumor suppressor/Mitogen-activated protein kinase kinase kinase 11; test: PROTAC activity at VHL/MLK3 in human MCF7 cells assessed as protein degradation at 1 uM measured after 24 hrs by immunoblot analysis
Target sequence in this assay (P40337 whole entry, looked up): as the sequence (P40337 whole entry, looked up) above
Target sequence in this assay (Q16584 whole entry, looked up): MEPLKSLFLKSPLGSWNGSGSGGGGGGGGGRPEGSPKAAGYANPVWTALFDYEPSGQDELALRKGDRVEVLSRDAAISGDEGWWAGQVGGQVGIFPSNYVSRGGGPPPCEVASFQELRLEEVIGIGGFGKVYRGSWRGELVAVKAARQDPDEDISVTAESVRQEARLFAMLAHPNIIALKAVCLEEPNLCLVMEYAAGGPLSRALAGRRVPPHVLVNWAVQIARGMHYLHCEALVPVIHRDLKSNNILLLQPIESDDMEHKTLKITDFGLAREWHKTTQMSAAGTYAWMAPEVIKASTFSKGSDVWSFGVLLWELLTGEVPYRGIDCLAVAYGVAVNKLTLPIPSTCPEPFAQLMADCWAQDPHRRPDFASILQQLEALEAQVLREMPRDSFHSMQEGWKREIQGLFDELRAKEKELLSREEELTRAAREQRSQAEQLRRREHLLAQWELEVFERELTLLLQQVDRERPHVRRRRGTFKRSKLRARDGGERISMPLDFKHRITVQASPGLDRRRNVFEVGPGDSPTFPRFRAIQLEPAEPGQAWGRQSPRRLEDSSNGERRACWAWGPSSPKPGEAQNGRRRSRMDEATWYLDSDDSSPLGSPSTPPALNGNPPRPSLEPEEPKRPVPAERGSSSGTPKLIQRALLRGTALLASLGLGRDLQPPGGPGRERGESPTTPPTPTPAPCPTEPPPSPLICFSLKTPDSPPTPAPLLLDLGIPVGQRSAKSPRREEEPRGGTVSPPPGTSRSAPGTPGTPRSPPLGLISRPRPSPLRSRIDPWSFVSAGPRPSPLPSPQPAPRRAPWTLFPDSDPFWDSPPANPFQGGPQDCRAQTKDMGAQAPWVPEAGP

[5] = biological target: T2, von Hippel-Lindau disease tumor suppressor/Mitogen-activated protein kinase kinase kinase 11; test: PROTAC activity at VHL/DOX-inducible MLK3 (unknown origin) overexpressed in human HCC1806 cells assessed as protein degradation at 0.25 uM incubated for 24 hrs by immunoblot analysis; format: cell-based
Target sequence in this assay (P40337 whole entry, looked up): as the sequence (P40337 whole entry, looked up) above
Target sequence in this assay (Q16584 whole entry, looked up): as the sequence (Q16584 whole entry, looked up) above

[6] = biological target: T3, von Hippel-Lindau disease tumor suppressor/Mitogen-activated protein kinase kinase kinase 21 (Homo sapiens); test: PROTAC activity at VHL/DOX-inducible MLK4 (unknown origin) overexpressed in human A-375 cells assessed as protein degradation at 0.1 to 5 uM incubated for 24 hrs by immunoblot analysis; format: cell-based; details: dose 0.1-5 µM
Procedure, shortened: (§3)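 A375 cells carried lentiviral DOX-inducible MLK1, MLK2 or MLK4 and were grown in RPMI-1640 with 10% FBS. Cells were seeded at 100 000/well and induced with 1 μg/mL DOX. After 24 h they were treated at 0.1–5 μM for 24 h, with DMSO as control. Levels were read by ECL immunoblot of RIPA lysates, with GAPDH or β-actin loading control.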

[7] = biological target: T2, von Hippel-Lindau disease tumor suppressor/Mitogen-activated protein kinase kinase kinase 11; test: PROTAC activity at VHL/MLK3 in human MCF7 cells assessed as protein degradation measured after 24 hrs by Western blot analysis; format: cell-based; procedure, shortened: as §2
[8] = system: MDA-MB-468; test: Growth inhibition of human MDA-MB-468 cell spheroids in hydrogel at 1 uM incubated for 10 days; format: functional, cell-based; details: time 10.0 day
Procedure, shortened: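 4000 cells plated on top of hydrogels and grown 10 days with 1 μM PROTAC or DMSO; spheroid formation and size scored.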

[9] = system: MCF7; test: Effect on MLK3 mRNA level in human MCF7 cells at 1 uM measured after 24 hrs by RT-qPCR analysis; format: functional, cell-based
Procedure, shortened: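 Total RNA extracted from MCF-7 and MDA-MB-468 cells 24 h after PROTAC treatment, purity and concentration checked spectrophotometrically, reverse transcribed to cDNA and MLK3 transcript quantified by RT-qPCR.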

[10] = biological target: T2, von Hippel-Lindau disease tumor suppressor/Mitogen-activated protein kinase kinase kinase 11; test: PROTAC activity at VHL/MLK3 in human MDA-MB-468 cells assessed as protein degradation at 1 uM measured after 24 hrs by immunoblot analysis; format: cell-based
Procedure, shortened: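 MCF-7 and MDA-MB-468 cells were treated for 24 h across 0.1–5 μM, with DMSO as control. MLK3 was immunoblotted and quantified as percent remaining versus concentration, from which DC50 and Dmax were derived.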
Target sequence in this assay (P40337 whole entry, looked up): as the sequence (P40337 whole entry, looked up) above
Target sequence in this assay (Q16584 whole entry, looked up): as the sequence (Q16584 whole entry, looked up) above

[11] = system: MCF7; test: Effect on cell cycle in human MCF7 cells at 1 uM measured after 48 hrs by PI staining based flow cytometry; format: functional
Procedure, shortened: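 Cells seeded at 50 000/well, exposed to 1 μM PROTAC or DMSO for 48 h, trypsinized, fixed in ice-cold methanol and held at –20 °C; next day stained with PI/RNase solution and read by flow cytometry. Two independent experiments.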

[12] = biological target: T1, von Hippel-Lindau disease tumor suppressor/Mitogen-activated protein kinase kinase kinase 9 (Homo sapiens); test: PROTAC activity at VHL/DOX-inducible MLK1 (unknown origin) overexpressed in human A-375 cells assessed as protein degradation at 0.1 to 5 uM incubated for 24 hrs by immunoblot analysis; format: cell-based; details: dose 0.1-5 µM; procedure, shortened: as §3
[13] = PROTAC activity at IAP/MLK1 in human MCF7 cells assessed as protein degradation at 1 uM incubated for 24 hrs by immunoblot analysis
[14] = biological target: T3, von Hippel-Lindau disease tumor suppressor/Mitogen-activated protein kinase kinase kinase 21 (Homo sapiens); test: PROTAC activity at IAP/MLK4 in human MCF7 cells assessed as protein degradation at 1 uM incubated for 24 hrs by immunoblot analysis; format: cell-based; procedure, shortened: as §1
[15] = biological target: T2, von Hippel-Lindau disease tumor suppressor/Mitogen-activated protein kinase kinase kinase 11; test: PROTAC activity at VHL/MLK3 in human MCF7 cells assessed as protein degradation at 1 uM by Western blot analysis; format: cell-based; details: time 4-48 hrs, TDE = time-dependent effect
Target sequence in this assay (P40337 whole entry, looked up): as the sequence (P40337 whole entry, looked up) above
Target sequence in this assay (Q16584 whole entry, looked up): as the sequence (Q16584 whole entry, looked up) above

[16] = biological target: T2, von Hippel-Lindau disease tumor suppressor/Mitogen-activated protein kinase kinase kinase 11; test: PROTAC activity at VHL/MLK3 in human MDA-MB-468 cells assessed as protein degradation measured after 4 to 48 hrs by Western blot analysis; format: cell-based; details: dose 1.0 µM, time 4-48 hrs
Procedure, shortened: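 MCF-7 and MDA-MB-468 cells were seeded at 100 000/well and treated with 1 μM PROTAC for 4–48 h, with DMSO as control. MLK3 was quantified by immunoblot as percent remaining, and t1/2 of degradation was derived from the time course.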
Target sequence in this assay (P40337 whole entry, looked up): as the sequence (P40337 whole entry, looked up) above
Target sequence in this assay (Q16584 whole entry, looked up): as the sequence (Q16584 whole entry, looked up) above

[17] = biological target: T2, von Hippel-Lindau disease tumor suppressor/Mitogen-activated protein kinase kinase kinase 11; test: PROTAC activity at VHL/MLK3 in carfilzomib-treated human MDA-MB-468 cells assessed as protein degradation at 1 uM measured after 7 hrs by immunoblot analysis; format: cell-based
Procedure, shortened: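 MCF-7 and MDA-MB-468 cells were seeded at 100 000/well. The next day they were pretreated with 1 μM carfilzomib for 1 h, then treated with 1 μM PROTAC for 7 h, with DMSO as control. Endogenous MLK3 was measured by immunoblot of RIPA lysates.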
Target sequence in this assay (P40337 whole entry, looked up): as the sequence (P40337 whole entry, looked up) above
Target sequence in this assay (Q16584 whole entry, looked up): as the sequence (Q16584 whole entry, looked up) above

[18] = system: MCF7; test: Induction of apoptosis in human MCF7 cells at 1 uM measured after 48 hrs by Annexin V-FITC/PI staining based flow cytometry; format: functional, cell-based
Procedure, shortened: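 Cells seeded at 50 000/well, treated 48 h with 1 μM PROTAC or DMSO; cells plus supernatant stained with Alexa Fluor488 Annexin V for 30 min at room temperature in the dark, PI added 5 min before flow cytometry. At least three repeats.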

[19] = biological target: von Hippel-Lindau disease tumor suppressor/Mitogen-activated protein kinase kinase kinase 10 (Homo sapiens) (UniProt Q02779+P40337); test: PROTAC activity at VHL/MLK2 in human MDA-MB-468 cells assessed as protein degradation at 1 uM incubated for 24 hrs by immunoblot analysis; format: cell-based; procedure, shortened: as §1
[20] = biological target: T1, von Hippel-Lindau disease tumor suppressor/Mitogen-activated protein kinase kinase kinase 9 (Homo sapiens); test: PROTAC activity at VHL/MLK1 in human MDA-MB-468 cells assessed as protein degradation at 1 uM incubated for 24 hrs by immunoblot analysis; format: cell-based; procedure, shortened: as §1

With CCSCc1ccc2c(c1)c1c3c(c4c5cc(CSCC)ccc5n5c4c1n2[C@H]1C[C@](O)(C(=O)NCCOCCOCCOCC(=O)N[C@H](C(=O)N2C[C@H](O)C[C@H]2C(=O)N[C@@H](C)c2ccc(-c4scnc4C)cc2)C(C)(C)C)[C@]5(C)O1)CNC3=O the Activity [1] was “inactive”, the DC50 [2] was 300 nM and the Activity [3] was “inactive”. For the same molecule, the Activity [4] was “Active”, the Activity [5] was “Active” and the Activity [6] was “inactive”. For the same molecule, the DC50 [7] was 50 nM, the “growth inhibition (GI)” value [8] was “Active” and the Activity [9] was “inactive”. The Activity [10] was “Active”, the Activity [11] was “inactive” and the Activity [12] was “inactive”. The Activity [13] was “inactive”, the Activity [14] was “inactive” and the Activity [15] was “Tde”. The Activity [16] was “Dose-Dependent Effect”, the Activity [17] was “inactive” and the Activity [18] was “inactive”. For the same molecule, the Activity [19] was “inactive” and the Activity [20] was “inactive”.
